pIC50: −log10 of the molar value.
Columns and labels:
[1] = target: T1, Phosphotyrosine protein phosphatase (Mycobacterium tuberculosis, UniProt A0A045ISB3); test: Inhibition of Mycobacterium tuberculosis His-tagged PtpB expressed in Escherichia coli Rosetta 2 (DE3) using pNPP as substrate after 30 mins by spectrophotometric method
T1 sequence (A0A045ISB3 whole entry): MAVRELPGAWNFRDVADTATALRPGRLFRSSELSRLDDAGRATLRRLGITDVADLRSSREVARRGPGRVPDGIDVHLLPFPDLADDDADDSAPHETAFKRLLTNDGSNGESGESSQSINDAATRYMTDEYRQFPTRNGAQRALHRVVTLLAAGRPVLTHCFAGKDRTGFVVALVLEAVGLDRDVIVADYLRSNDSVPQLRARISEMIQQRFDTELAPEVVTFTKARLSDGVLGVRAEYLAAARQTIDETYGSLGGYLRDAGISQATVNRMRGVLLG

[2] = target: T2, Tyrosine-protein phosphatase non-receptor type 1 (Homo sapiens, UniProt P18031); test: Inhibition of human PTPN1 expressed in Escherichia coli Rosetta 2 (DE3) using pNPP as substrate after 45 mins by spectrophotometric method
T2 sequence (P18031 whole entry): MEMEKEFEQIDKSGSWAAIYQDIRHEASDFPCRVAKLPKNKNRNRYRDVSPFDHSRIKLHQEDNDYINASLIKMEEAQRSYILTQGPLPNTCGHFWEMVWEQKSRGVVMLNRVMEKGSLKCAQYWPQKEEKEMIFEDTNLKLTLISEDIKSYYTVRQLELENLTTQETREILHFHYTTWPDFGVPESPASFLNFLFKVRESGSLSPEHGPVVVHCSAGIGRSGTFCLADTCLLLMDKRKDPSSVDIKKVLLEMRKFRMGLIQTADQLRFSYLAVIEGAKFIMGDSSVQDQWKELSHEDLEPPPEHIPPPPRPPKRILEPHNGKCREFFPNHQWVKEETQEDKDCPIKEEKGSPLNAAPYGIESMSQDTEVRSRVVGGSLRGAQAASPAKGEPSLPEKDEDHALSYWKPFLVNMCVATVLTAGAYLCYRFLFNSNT

[3] = target: T3, Tyrosine-protein phosphatase non-receptor type 5 (Homo sapiens, UniProt P54829); test: Inhibition of human PTPN5 expressed in Escherichia coli Rosetta 2 (DE3) using pNPP as substrate after 45 mins by spectrophotometric method
T3 sequence (P54829 whole entry): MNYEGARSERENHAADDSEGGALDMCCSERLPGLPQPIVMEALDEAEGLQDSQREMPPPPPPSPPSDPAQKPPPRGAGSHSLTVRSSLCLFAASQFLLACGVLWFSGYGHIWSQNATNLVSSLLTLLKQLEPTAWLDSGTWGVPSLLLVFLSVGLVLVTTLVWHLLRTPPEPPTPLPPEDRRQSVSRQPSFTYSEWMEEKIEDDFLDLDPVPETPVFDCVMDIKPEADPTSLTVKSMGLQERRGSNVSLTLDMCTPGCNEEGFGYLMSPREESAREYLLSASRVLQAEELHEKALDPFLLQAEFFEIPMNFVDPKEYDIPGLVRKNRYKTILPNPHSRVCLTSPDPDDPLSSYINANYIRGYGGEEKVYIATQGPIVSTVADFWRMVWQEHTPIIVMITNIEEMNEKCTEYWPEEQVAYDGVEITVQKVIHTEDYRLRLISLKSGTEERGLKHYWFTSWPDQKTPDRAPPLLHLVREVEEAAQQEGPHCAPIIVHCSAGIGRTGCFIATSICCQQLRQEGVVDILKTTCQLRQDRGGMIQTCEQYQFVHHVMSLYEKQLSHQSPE

[4] = target: T4, Tyrosine-protein phosphatase non-receptor type 2 (Homo sapiens, UniProt P17706); test: Inhibition of human PTPN2 expressed in Escherichia coli Rosetta 2 (DE3) using pNPP as substrate after 45 mins by spectrophotometric method
T4 sequence (P17706 whole entry): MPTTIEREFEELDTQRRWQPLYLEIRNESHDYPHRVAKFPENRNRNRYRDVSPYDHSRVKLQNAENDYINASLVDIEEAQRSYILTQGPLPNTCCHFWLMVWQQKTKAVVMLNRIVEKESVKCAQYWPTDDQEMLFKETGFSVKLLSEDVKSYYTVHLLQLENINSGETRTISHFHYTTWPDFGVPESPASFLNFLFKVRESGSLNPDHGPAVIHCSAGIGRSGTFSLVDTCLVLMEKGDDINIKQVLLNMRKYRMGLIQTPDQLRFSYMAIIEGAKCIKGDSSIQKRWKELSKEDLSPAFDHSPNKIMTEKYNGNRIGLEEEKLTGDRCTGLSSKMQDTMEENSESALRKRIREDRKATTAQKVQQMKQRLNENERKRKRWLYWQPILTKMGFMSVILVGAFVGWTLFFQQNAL

[5] = tested on: Mycobacterium tuberculosis; test: Antitubercular activity against Mycobacterium tuberculosis H37Rv after 5 days at 200 uM relative to control; format: functional; settings: 120 h
How it was run: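 M. tuberculosis grown in liquid culture with compound at a fixed 200 μM for 5 days. Growth inhibition expressed as percent of control.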

O=S(=O)(Nc1ccc(-c2nc3cc(NS(=O)(=O)c4ccc(Cl)s4)ccc3o2)cc1)c1ccc2ccccc2c1
pIC50 [1]: 5.41 | pIC50 [2]: 5.16 | pIC50 [3]: 4.96 | pIC50 [4]: 4.89 | inhibition at 200 µM [5]: 0%

CCc1ccc(S(=O)(=O)Nc2ccc(-c3nc4cc(NS(=O)(=O)c5ccc(Cl)s5)ccc4o3)cc2)cc1
pIC50 [1]: 5.19 | pIC50 [2]: 4.85 | pIC50 [3]: 4.92 | pIC50 [4]: 4.92 | inhibition at 200 µM [5]: 11%

O=S(=O)(Nc1ccc2oc(-c3ccc(NS(=O)(=O)c4ccc(Cl)s4)cc3)nc2c1)c1ccc(Cl)c(C(F)(F)F)c1
pIC50 [1]: 5.42 | pIC50 [2]: 5.12 | pIC50 [3]: 4.96 | pIC50 [4]: 4.85 | inhibition at 200 µM [5]: 0%

O=S(=O)(Nc1ccc(-c2nc3cc(NS(=O)(=O)C(F)(F)F)ccc3o2)cc1)C(F)(F)F
pIC50 [1]: 4.38 | pIC50 [2]: < 4.00 | pIC50 [3]: < 4.00 | pIC50 [4]: < 4.00 | inhibition at 200 µM [5]: 28%

COc1ccc(Cl)cc1S(=O)(=O)Nc1ccc(-c2nc3cc(NS(=O)(=O)c4ccc(Cl)s4)ccc3o2)cc1
pIC50 [1]: 5.47 | pIC50 [2]: 5.19 | pIC50 [3]: 4.96 | pIC50 [4]: 4.80 | inhibition at 200 µM [5]: 33%

O=S(=O)(Nc1ccc(-c2nc3cc(NS(=O)(=O)c4ccc(Cl)cc4)ccc3o2)cc1)c1ccc(Cl)cc1
pIC50 [1]: 5.37 | pIC50 [2]: 5.09 | pIC50 [3]: 4.92 | pIC50 [4]: 4.72 | inhibition at 200 µM [5]: 0%

O=S(=O)(Nc1ccc(-c2nc3cc(NS(=O)(=O)c4cccc5ccccc45)ccc3o2)cc1)c1cccc2ccccc12
pIC50 [1]: 5.68 | pIC50 [2]: 5.49 | pIC50 [3]: 5.31 | pIC50 [4]: 4.60 | inhibition at 200 µM [5]: 0%

O=S(=O)(Nc1ccc2oc(-c3ccc(NS(=O)(=O)c4ccc(Cl)s4)cc3)nc2c1)c1ccc2ncsc2c1
pIC50 [1]: 5.44 | pIC50 [2]: 4.92 | pIC50 [3]: 4.96 | pIC50 [4]: 5.03 | inhibition at 200 µM [5]: 50%

O=S(=O)(Nc1ccc(-c2nc3cc(NS(=O)(=O)c4ccc(Cl)s4)ccc3o2)cc1)c1cccs1
pIC50 [1]: 5.47 | pIC50 [2]: 5.31 | pIC50 [3]: 5.03 | pIC50 [4]: 5.02 | inhibition at 200 µM [5]: 0%

COc1ccc(Cl)cc1S(=O)(=O)Nc1ccc2oc(-c3ccc(NS(=O)(=O)c4ccc(Cl)s4)cc3)nc2c1
pIC50 [1]: 5.19 | pIC50 [2]: 5.00 | pIC50 [3]: 4.96 | pIC50 [4]: 5.04 | inhibition at 200 µM [5]: 39%

O=S(=O)(Nc1ccc(-c2nc3cc(NS(=O)(=O)c4cccc(C(F)(F)F)c4)ccc3o2)cc1)c1cccc(C(F)(F)F)c1
pIC50 [1]: 5.54 | pIC50 [2]: 4.92 | pIC50 [3]: 4.80 | pIC50 [4]: 4.92 | inhibition at 200 µM [5]: 0%

O=S(=O)(Nc1ccc(-c2nc3cc(NS(=O)(=O)c4ccc(Cl)s4)ccc3o2)cc1)c1ccc(Cl)c(Cl)c1
pIC50 [1]: 5.64 | pIC50 [2]: 5.16 | pIC50 [3]: 5.01 | pIC50 [4]: 4.92 | inhibition at 200 µM [5]: 0%

O=S(=O)(Nc1ccc(-c2nc3cc(NS(=O)(=O)c4ccc(Cl)s4)ccc3o2)cc1)c1ccccc1
pIC50 [1]: 5.17 | pIC50 [2]: 4.72 | pIC50 [3]: 4.77 | pIC50 [4]: 4.54 | inhibition at 200 µM [5]: 41%

O=S(=O)(Nc1ccc(-c2nc3cc(NS(=O)(=O)c4ccc(Cl)s4)ccc3o2)cc1)c1ccc2ncsc2c1
pIC50 [1]: 5.15 | pIC50 [2]: 5.10 | pIC50 [3]: 4.89 | pIC50 [4]: 4.96 | inhibition at 200 µM [5]: 33%

O=S(=O)(Nc1ccc2oc(-c3ccc(NS(=O)(=O)c4ccc(Cl)s4)cc3)nc2c1)c1cccc(C(F)(F)F)c1
pIC50 [1]: 5.15 | pIC50 [2]: 4.89 | pIC50 [3]: 4.80 | pIC50 [4]: 4.70 | inhibition at 200 µM [5]: 0%

COc1ccc(S(=O)(=O)Nc2ccc(-c3nc4cc(NS(=O)(=O)c5ccc(OC)cc5)ccc4o3)cc2)cc1
pIC50 [1]: 4.92 | pIC50 [2]: 4.85 | pIC50 [3]: 4.82 | pIC50 [4]: 4.80 | inhibition at 200 µM [5]: 0%

O=S(=O)(Nc1ccc(-c2nc3cc(NS(=O)(=O)c4ccc(Cl)s4)ccc3o2)cc1)c1ccc(F)c(C(F)(F)F)c1
pIC50 [1]: 5.17 | pIC50 [2]: 5.07 | pIC50 [3]: 4.85 | pIC50 [4]: 5.07 | inhibition at 200 µM [5]: 0%

O=S(=O)(Nc1ccc(-c2nc3cc(NS(=O)(=O)c4ccc(Cl)s4)ccc3o2)cc1)c1ccc(Cl)s1
pIC50 [1]: 5.64 | pIC50 [2]: 4.96 | pIC50 [3]: 4.82 | pIC50 [4]: 4.60 | inhibition at 200 µM [5]: 41%

O=S(=O)(Nc1ccc(-c2nc3cc(NS(=O)(=O)c4ccccc4Cl)ccc3o2)cc1)c1ccccc1Cl
pIC50 [1]: 5.19 | pIC50 [2]: 4.80 | pIC50 [3]: 4.77 | pIC50 [4]: 4.66 | inhibition at 200 µM [5]: 0%

O=S(=O)(Nc1ccc(-c2nc3cc(NS(=O)(=O)c4ccc(Cl)s4)ccc3o2)cc1)c1cccc(C(F)(F)F)c1
pIC50 [1]: 5.52 | pIC50 [2]: 4.92 | pIC50 [3]: 4.80 | pIC50 [4]: 4.80 | inhibition at 200 µM [5]: 36%

O=S(=O)(Nc1ccc(-c2nc3cc(NS(=O)(=O)c4ccc(Cl)s4)ccc3o2)cc1)c1ccc(Br)cc1
pIC50 [1]: 5.28 | pIC50 [2]: 5.06 | pIC50 [3]: 5.06 | pIC50 [4]: 4.96 | inhibition at 200 µM [5]: 0%

O=S(=O)(Nc1ccc(-c2nc3cc(NS(=O)(=O)c4ccc(Cl)s4)ccc3o2)cc1)c1ccc(Cl)c(C(F)(F)F)c1
pIC50 [1]: 5.70 | pIC50 [2]: 5.12 | pIC50 [3]: 4.92 | pIC50 [4]: 4.89 | inhibition at 200 µM [5]: 0%

O=S(=O)(Nc1ccc2oc(-c3ccc(NS(=O)(=O)c4ccc(Cl)s4)cc3)nc2c1)c1ccc2ccccc2c1
pIC50 [1]: 5.27 | pIC50 [2]: 5.10 | pIC50 [3]: 5.11 | pIC50 [4]: 5.13 | inhibition at 200 µM [5]: 0%

O=S(=O)(Nc1ccc(-c2nc3cc(NS(=O)(=O)c4cccc(Br)c4)ccc3o2)cc1)c1cccc(Br)c1
pIC50 [1]: 6.10 | pIC50 [2]: 4.85 | pIC50 [3]: 4.96 | pIC50 [4]: 4.96 | inhibition at 200 µM [5]: 17%

C=Cc1ccc(S(=O)(=O)Nc2ccc3oc(-c4ccc(NS(=O)(=O)c5ccc(Cl)s5)cc4)nc3c2)cc1
pIC50 [1]: 5.41 | pIC50 [2]: 5.14 | pIC50 [3]: 4.92 | pIC50 [4]: 4.92 | inhibition at 200 µM [5]: 10%

COC(=O)c1cccc(S(=O)(=O)Nc2ccc(-c3nc4cc(NS(=O)(=O)c5cccc(C(=O)OC)c5)ccc4o3)cc2)c1
pIC50 [1]: 5.24 | pIC50 [2]: 4.77 | pIC50 [3]: 4.80 | pIC50 [4]: 4.89 | inhibition at 200 µM [5]: 0%

O=[N+]([O-])c1cc(S(=O)(=O)Nc2ccc3oc(-c4ccc(NS(=O)(=O)c5ccc(Cl)s5)cc4)nc3c2)ccc1Cl
pIC50 [1]: 5.34 | pIC50 [2]: 5.03 | pIC50 [3]: 5.08 | pIC50 [4]: 5.05 | inhibition at 200 µM [5]: 1%

Cc1ccc(S(=O)(=O)Nc2ccc(-c3nc4cc(NS(=O)(=O)c5ccc(C)cc5)ccc4o3)cc2)cc1
pIC50 [1]: 5.16 | pIC50 [2]: 4.85 | pIC50 [3]: 4.85 | pIC50 [4]: 4.74 | inhibition at 200 µM [5]: 0%

COc1cccc(S(=O)(=O)Nc2ccc(-c3nc4cc(NS(=O)(=O)c5cccc(OC)c5)ccc4o3)cc2)c1
pIC50 [1]: 5.03 | pIC50 [2]: 4.74 | pIC50 [3]: 4.66 | pIC50 [4]: 4.80 | inhibition at 200 µM [5]: 0%

From ChEMBL document CHEMBL4387722
